Test results published in PMC10979060 (Heliyon, 2024).
Read-outs that look alike come from different tables or passages of the source. No end group written: not given here.

Key:
ACE [1] = experiment: ACE-inhibitory kinetics; format: biochemical
Method in brief: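 Reciprocal velocity was plotted against reciprocal HHL concentration (Lineweaver–Burk). Vmax came from the Y-axis intercept and Km from the X-axis intercept. The inhibition mode was assigned from the plot pattern. Runs were in triplicate.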

ACE [2] = settings: cited from earlier work

For KKCHFWPFPW [KKCHFWPFPW], the inhibition mode (ACE [1]; Lineweaver–Burk, HHL 0.5, 1, 2 mM, peptide 0, 17.63, 35.26, 70.52, 105.78, 141.04, 176.3 μM, triplicate) was “competitive inhibition”, the Km values (ACE [1]; Lineweaver–Burk, HHL 0.5, 1, 2 mM, peptide added vs control, triplicate) was “higher than that of the control” and the “inhibitor class (substrate-type, prodrug-type or true inhibitor)” value (ACE [1]; according to the Lineweaver–Burk plot) was “true inhibitor”.
In the case of MEGAQEAQGD, the IC50 (ACE [2]; peptide from sea cucumber, ref [38]) is given as 4.5 µM.
In the case of Tyr-Arg-Pro-Tyr, the IC50 (ACE [2]; peptide from bonito, ref [37]) is given as 320 µM.
For Val-Lys-Pro, the IC50 (ACE [2]; peptide from freshwater clam, ref [39]) is given as 3.7 µM.
